# Source: PubChem (several laboratories)
# Shown are actives, neighbours in structure and some others; about 1% of the full set was active somewhere.
# GSIS activator = primary screen for activators of insulin secretion dependent on glucose, INS-1E cells, GLuc reporter luminescence | INS-1E GLuc reporter insulin secretion, 2-3 h | activation, % at 16.6 µM | 370,000 tested, 0.61% active | AID 743287;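 active = lowest replicate activation of at least 40%, so every replicate reaches that level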;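 note: 0% = median of neutral control wells and 100% = median of IBMX positive control wells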
# CaV13 ICDI inh = Disruptors of the CACNA1D IQ motif to Ca2+-dependent inactivation inhibitor domain association, primary screening, Förster resonance energy transfer in intact living …; 340,000 tested, 0.098% active; HEK cells, CFP/YFP FRET ICDI-IQ, plate reader, 10 min; percent FRET-ratio fall versus neutral wells; AID 743397; inhibition, % at 12.3 µM;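 active = mean replicate inhibition of at least 30% and at least 1% of replicates passing that level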;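 note: 0% = median of the neutral control wells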
# XiGFP reactiv = reactivates the inactive X chromosome in mouse fibroblasts. XiGFP mouse fibroblasts, % GFP-positive cells imaging, 3 d; cells co-treated with 5-aza-dC sensitizer; scaled so ellipticine positive control = 100%. activation, % at 7.58 µM. 360,000 tested, 0.055% active. AID 743238;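 active = mean normalized replicate activation at least 10% and every replicate at or above 10%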;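 note: 0% = median of on-plate neutral control wells and 100% = ellipticine 6 µM median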
#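 Material: XiGFP fibroblasts, SV40-immortalized. Buffer or medium: DMEM plus 5-aza-dC sensitizer. Compound: single concentration per compound, delivered by pin transfer. Times: 3 days compound exposure. Controls: ellipticine 6 µM.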
# FXN GAA850 act = frataxin GAA850 promoter activation; HEK293 lucGAA850 FXN promoter luciferase reporter, 24 h; percent of 10 µM SAHA response; activation, % at 6 µM; 360,000 tested, 0.56% active; AID 540364;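 active = activation above the average of all compounds screened plus 3 SD, cutoff fixed separately per campaign, cut at about 7.5% in these data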;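 note: 0% = DMSO wells and 100% = 10 µM SAHA wells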
# Numbers without * were called inactive; nt = no result given.
SMILES,GSIS activator,CaV13 ICDI inh,XiGFP reactiv,FXN GAA850 act
O=C1N/C(=C/c2ccc(N3CCOCC3)o2)C(=O)N1c1cccc(Cl)c1,-27,-4,1,8.9*
C[C@@H]1CN([C@H](C)CO)C(=O)c2cc(NC(=O)NC3CCCCC3)ccc2O[C@@H](C)CCCCO[C@@H]1CN(C)C(=O)c1ccccc1,-31,nt,0,nt
O=C(NCc1cccnc1)c1cccc(S(=O)(=O)NCc2ccccc2)c1,46*,-6,0,2
CO[C@@H]1CN(C)C(=O)c2ccc(NC(=O)Cc3ccccc3)cc2OC[C@@H](C)N(C(=O)c2ccccc2F)C[C@@H]1C,-7,nt,0,nt
CC1OC(CC(=O)O)CC2=C1C(=O)c1c(O)cccc1C2=O (configuration not stated),72*,-6,4,-16
Cc1ccc(Cl)c2c(N=Nc3ccccc3)c(O)[nH]c12,19,-291,27*,5
O=C(Nc1ccc(S(=O)(=O)N2CCCCC2)cc1)c1ccc(=O)[nH]c1,12,-2,0,1
O=C(/C=C\c1cn(-c2ccccc2)nc1-c1ccccc1)Nc1nccs1,47*,-17,0,5
CCCNC(=O)N1[C@H](CNC(=O)CC)[C@H](c2ccc(C3=CCCC3)cc2)[C@@H]1CO,7,nt,0,nt
CC(/C=N/NC(=O)NC1CCCCC1)=C\c1ccccc1,-6,2,0,3
N#C[C@@H]1[C@@H](c2ccccc2C2=CCCCC2)[C@@H](CO)N1C(=O)Cc1ccncc1,-17,nt,0,nt
Cc1cc(N2CCN(C)CC2)nc2ccc(NC(=S)NCCN3CCc4ccccc4C3)cc12,-3,-16,49*,-4
O=S(=O)(NCc1ccccc1)c1ccc(S(=O)(=O)N2CCCCC2)cc1,49*,-3,nt,0
Cc1ccccc1OCc1nnc(SCC(=O)Nc2ccc3c(c2)oc2ccccc23)n1C,131*,-4,nt,1
CCOc1ccc(CCNC(=O)c2cc(C)on2)cc1OCC,55*,-9,0,2
C/C(=N/NC(=O)c1ccc(Br)s1)c1ccncc1,50*,nt,0,4
O=c1c2ccccc2nc(-c2ccco2)n1/N=C/c1ccccc1O,69*,0,nt,4
Cc1ccc(SC(C)C(=O)NC(N)=O)c(C)c1 (configuration not stated),41*,-1,-1,2
CCC(C)(C)n1nnnc1C(c1cc2cc(C)ccc2[nH]c1=O)N1CCCC1 (configuration not stated),17,-14,nt,10.0*
COC(=O)CCS(=O)(=O)c1nc(-c2ccccc2)cc(C(F)(F)F)n1,nt,nt,nt,7
C[C@@H]1CN([C@H](C)CO)S(=O)(=O)c2ccc(C#Cc3ccc(F)cc3)cc2O[C@@H]1CN(C)C(=O)CN(C)C,53,nt,-1,nt
CNC(=O)C[C@@H]1CC[C@@H]2[C@H](COC[C@@H](O)CN2Cc2ccc(Cl)c(Cl)c2)O1,2,nt,0,nt
CC(C)CC#Cc1ccc2c(c1)O[C@H](CN(C)Cc1cccc(F)c1)[C@@H](C)CN([C@@H](C)CO)S2(=O)=O,-20,nt,-1,nt
COc1ccc(NC(=O)Nc2cccc3c2O[C@H](CN(C)S(=O)(=O)c2cn(C)cn2)[C@@H](C)CN([C@@H](C)CO)C3=O)cc1,5,nt,-1,nt
O=S(=O)(c1ccc(F)cc1)N1CCCCN2[C@H](CO)[C@H](c3ccc(C#CC4CC4)cc3)[C@H]2C1,-27,nt,0,nt
SMILES,GSIS activator,CaV13 ICDI inh,XiGFP reactiv,FXN GAA850 act
CC(=NNc1ccc2ccccc2n1)c1ccccn1,7,-12,33*,nt
CC=Cc1ccc2n(c1=O)C[C@@H]1[C@@H](CO)[C@H](C(=O)NCCC)N(CC3CCOCC3)[C@H]21 (mixture of isomers),-10,nt,0,nt
C[C@@H]1CN([C@@H](C)CO)C(=O)c2cccc(NS(=O)(=O)c3ccc(Cl)cc3)c2O[C@@H]1CN(C)Cc1ccc(Cl)c(Cl)c1,-13,nt,0,nt
Cc1cccc(S(=O)(=O)N2C[C@@H](O)COC[C@@H]3O[C@@H](CC(=O)NCCCN4CCOCC4)CC[C@H]32)c1,-6,nt,0,nt
O=C([C@@H]1[C@@H](CO)[C@@H]2Cn3c(ccc(C4=CCCC4)c3=O)[C@H]1N2)N1CCCCC1,0,nt,0,nt
Cc1cccc(OCC(=O)N(C)c2c(N)n(Cc3ccccc3)c(=O)[nH]c2=O)c1C,-2,-2,140*,-1
C[C@H](O)C#Cc1cnc2c(c1)C(=O)N([C@@H](C)CO)C[C@H](C)[C@@H](CN(C)Cc1ccccn1)O2,5,nt,0,nt
Cc1noc(C)c1S(=O)(=O)N(CC(=O)N1CCCCCC1)c1ccc(C(C)C)cc1,-9,51*,0,2
O=C(NCC1CCCCC1)c1cc([N+](=O)[O-])ccc1N1CCOCC1,1,-3,1,0
CC(C)C(=O)Nc1ccc2c(c1)C(=O)N(C)[C@H]1CC[C@H](CC(=O)NCc3ccc(F)cc3)O[C@@H]1CO2,1,nt,0,nt
CCCNC(=O)N1C[C@@H]2[C@H](c3ccccc31)[C@H](CO)N2C(=O)c1ccncc1,5,nt,0,nt
CCN1CCN(c2cc(C)c3cc(NC(=O)c4cccs4)ccc3n2)CC1,4,-6,12*,6
O=c1c2ccccc2nc(-c2ccco2)n1/N=C/c1ccco1,54*,-3,nt,1
COc1ccccc1C#Cc1cnc2c(c1)C(=O)N([C@@H](C)CO)C[C@@H](C)[C@@H](CN(C)C(=O)c1ccc3c(c1)OCO3)O2,-23,nt,-1,nt
O=C(CCc1ccccc1)NNC(=O)COc1ccccc1Cl,137*,-6,0,1
O=C(Nc1ccc(S(=O)(=O)N2CCOCC2)cc1)c1ccc(=O)[nH]c1,43*,-16,2,nt
FC(F)(F)c1cc(-c2ccccc2)nc(-n2cc(Cl)cn2)n1,51*,-6,0,2
Cc1ccc(NC2c3ncccc3C(=O)N2C2CCCCC2)cc1 (configuration not stated),56*,-3,nt,-2
CC(C)NC(=O)N(C)C[C@H]1Oc2cc(C#CC(C)(C)O)ccc2S(=O)(=O)N([C@H](C)CO)C[C@H]1C,26,nt,0,nt
O=C(N[C@@H]1C=C[C@H](CC(=O)N2CCN(c3ccccc3)CC2)O[C@@H]1CO)c1ccncc1,13,nt,-1,nt
COc1ccc(S(=O)(=O)Nc2cccc3c2O[C@@H](CN(C)C(=O)Nc2ccc4c(c2)OCO4)[C@@H](C)CN([C@@H](C)CO)C3=O)cc1,-9,nt,0,nt
CCOc1ccc(CCNC(=O)c2c(C)noc2C)cc1OCC,6,-6,0,1
O=S(=O)(c1ccc(-c2csc(Nc3ccc(Br)cc3)n2)cc1)N1CCCC1,89*,-5,0,0
C=C(CN(C)C)C(=O)c1cc(C)ccc1C,90*,-6,1,-12
Cn1c(=NC(=O)c2ccccc2[N+](=O)[O-])sc2cc(S(C)(=O)=O)ccc21,87*,-5,0,5
COc1ccc(CN(C)C[C@@H]2OCCCC[C@H](C)Oc3ccc(NC(=O)Nc4ccc(F)cc4)cc3C(=O)N([C@@H](C)CO)C[C@H]2C)cc1,-24,nt,-1,nt
CCN(CC)CCNC(=S)Nc1ccc2nc(N3CCN(CC)CC3)cc(C)c2c1,48*,-22,0,-2
COc1ccc(CCNC(=O)c2cc(-c3cccs3)on2)cc1OC,1,-8,nt,16*
COc1ccc(CNC(=O)c2cc(-c3ccc(OC)c(OC)c3)on2)cc1,78*,-5,nt,-1
